Results from ChEMBL document CHEMBL3272019, “Synthesis and some properties and antitumor effects of the actinomycin lactam analog, (di(1-L-alpha, beta-diaminopropionic))actinomycin D1” (1976).
≈ marks a conversion by molar mass, not a printed value. Calls of active or inactive are those of the source. No cut-off for these calls is given here. Starred links: 1 amine or outer side, 2 acyl side, 3 side chain; linkers in the order of their positions; H or OH if unused. Positions of bridges follow the written chain, without caps; N, C: chain ends. Non-standard residues stand in square brackets, D forms with d. Residues, ends and D or L forms follow the SMILES beside them. Chains are numbered I, II in the order given. Actinocin(1to9) = Cc1c2oc3c(C)ccc(C(=O)[*:2])c3nc-2c(C(=O)[*:1])c(N)c1=O; NMeV = CN[C@H](C(=O)O)C(C)C; Sar = CNCC(=O)O

How the values were obtained:
[1] = tested on: B16; test: Antitumor activity against mouse B16 cells allografted in BDF1 mouse assessed as mean survival time at 0.3 mg/kg/injection, ip administered intermittently on days 1, 5 and 9 (reference value: 28 days); type: functional; settings: route intraperitoneal
In short: (§1)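 B16 melanoma in mice, standard screening method. Schedules were daily on days 1–9, on days 1, 5 and 9, or a single day-1 injection, each over a four- to fivefold dose range. Survival time (range of individual deaths) was recorded, percent increase in life-span computed against untreated controls, and survivors tallied.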

[2] = tested on: P388; test: Antitumor activity against mouse P388 cells allografted in BDF1 mouse assessed as mean survival time at 0.4 mg/kg/injection, ip administered as single dose (reference value: 10.5 days); type: functional; settings: route intraperitoneal
In short: (§2)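 P388 leukaemia: 10⁶ cells implanted ip on day 0 into groups of eight male BDF mice. Dosing was ip daily on days 1–9, on days 1, 5 and 9, or as a single day-1 dose, over four- to fivefold dose ranges. Median survival time (range of deaths) and percent increase in life-span were recorded, with survivors/total counted at day 60.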

[3] = tested on: L1210; test: Antitumor activity against mouse L1210 cells allografted in BDF1 mouse assessed as increase in life span at 0.05 mg/kg/injection, ip administered daily for 9 days; type: functional; settings: 216 h, route intraperitoneal
[4] = tested on: L1210; test: Antitumor activity against mouse L1210 cells allografted in BDF1 mouse assessed as increase in life span at 0.4 mg/kg/injection, ip administered as single dose; type: functional; settings: route intraperitoneal
[5] = tested on: P388; test: Antitumor activity against mouse P388 cells allografted in BDF1 mouse assessed as increase in life span at 0.05 mg/kg/injection, ip administered daily for 9 days measured on day 60; type: functional; settings: route intraperitoneal; in short: as §2
[6] = tested on: B16; test: Antitumor activity against mouse B16 cells allografted in BDF1 mouse assessed as increase in life span at 0.3 mg/kg/injection, ip administered intermittently on days 1, 5 and 9 measured on day 60; type: functional; settings: 1440 h, route intraperitoneal; in short: as §1
[7] = tested on: B16; test: Antitumor activity against mouse B16 cells allografted in BDF1 mouse assessed as mean survival time at 0.025 mg/kg/injection, ip administered daily for 9 days (reference value: 28 days); type: functional; settings: route intraperitoneal; in short: as §1
[8] = tested on: B16; test: Antitumor activity against mouse B16 cells allografted in BDF1 mouse assessed as mean survival time at 0.4 mg/kg/injection, ip administered as single dose (reference value: 28 days); type: functional; settings: route intraperitoneal; in short: as §1
[9] = organism: Homo sapiens; test: Binding affinity to poly[d(DAP-A-T)] (unknown origin) at 14.3 uM by visible and near-UV CD spectrophotometry
In short: (§3)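 Visible and near-UV CD spectra of actinomycin D recorded free and with polynucleotide, in 0.01 M sodium phosphate pH 7.0 at about 23°, in 1-cm tandem cylindrical quartz cells. DNA levels were given as nucleotide phosphorus: PM2 0.54 mM, calf thymus 0.50 mM, poly[d(DAP-A-T)] 0.12 mM and poly[d(DAP-T)] 0.27 mM. Drug concentration was set from the 440 nm extinction coefficient (24450 M⁻¹ cm⁻¹).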

[10] = tested on: L1210; test: Antitumor activity against mouse L1210 cells allografted in BDF1 mouse assessed as mean survival time at 0.3 mg/kg/injection, ip administered intermittently on days 1, 5 and 9 (reference value: 9.6 days); type: functional; settings: route intraperitoneal
[11] = tested on: Bacillus subtilis; test: Antibacterial activity against Bacillus subtilis Marburg assessed as growth inhibition; type: functional
[12] = tested on: P388; test: Antitumor activity against mouse P388 cells allografted in BDF1 mouse assessed as increase in life span at 0.4 mg/kg/injection, ip administered as single dose measured on day 60; type: functional; settings: 1440 h, route intraperitoneal; in short: as §2
[13] = tested on: L1210; test: Antitumor activity against mouse L1210 cells allografted in BDF1 mouse assessed as mean survival time at 0.4 mg/kg/injection, ip administered as single dose (reference value: 9.6 days); type: functional; settings: route intraperitoneal
[14] = tested on: L1210; test: Antitumor activity against mouse L1210 cells allografted in BDF1 mouse assessed as mean survival time at 0.05 mg/kg/injection, ip administered daily for 9 days (reference value: 9.6 days); type: functional; settings: route intraperitoneal
[15] = tested on: Staphylococcus aureus; test: Antibacterial activity against Penicillin-resistant Staphylococcus aureus assessed as growth inhibition; type: functional
[16] = tested on: L1210; test: Antitumor activity against mouse L1210 cells allografted in BDF1 mouse assessed as increase in lifespan at 0.3 mg/kg/injection, ip administered intermittently on days 1, 5 and 9; type: functional; settings: route intraperitoneal
[17] = tested on: Sarcina; test: Antibacterial activity against Sarcina subflava assessed as growth inhibition; type: functional
[18] = tested on: B16; test: Antitumor activity against mouse B16 cells allografted in BDF1 mouse assessed as increase in life span at 0.4 mg/kg/injection, ip administered as single dose measured on day 60; type: functional; settings: 1440 h, route intraperitoneal; in short: as §1
[19] = tested on: Calf thymus DNA; test: Binding affinity to calf thymus DNA at 34.5 uM by visible and near-UV CD spectrophotometry; type: nucleic-acid assay; settings: Bos taurus; in short: as §3
[20] = tested on: P388; test: Antitumor activity against mouse P388 cells allografted in BDF1 mouse assessed as mean survival time at 0.05 mg/kg/injection, ip administered daily for 9 days (reference value: 10.5 days); type: functional; settings: route intraperitoneal; in short: as §2
[21] = tested on: P388; test: Antitumor activity against mouse P388 cells allografted in BDF1 mouse assessed as increase in life span at 0.3 mg/kg/injection, ip administered intermittently on days 1, 5 and 9 measured on day 60; type: functional; settings: 1440 h, route intraperitoneal; in short: as §2
[22] = tested on: P388; test: Antitumor activity against mouse P388 cells allografted in BDF1 mouse assessed as mean survival time at 0.3 mg/kg/injection, ip administered intermittently on days 1, 5 and 9 (reference value: 10.5 days); type: functional; settings: route intraperitoneal; in short: as §2
[23] = tested on: B16; test: Antitumor activity against mouse B16 cells allografted in BDF1 mouse assessed as increase in life span at 0.025 mg/kg/injection, ip administered daily for 9 days measured on day 60; type: functional; settings: route intraperitoneal; in short: as §1
[24] = organism: Homo sapiens; test: Binding affinity to poly[d(DAP-T)] (unknown origin) at 14.3 uM by visible and near-UV CD spectrophotometry; in short: as §3
[25] = tested on: Pseudoalteromonas phage PM2; test: Binding affinity to bacteriophage PM2 DNA at 31 uM by visible and near-UV CD spectrophotometry; in short: as §3

Structure (SMILES): Cc1c2oc3c(C)ccc(C(=O)N[C@@H]4C(=O)N[C@H](C(C)C)C(=O)N5CCC[C@H]5C(=O)N(C)CC(=O)N(C)[C@@H](C(C)C)C(=O)O[C@@H]4C)c3nc-2c(C(=O)N[C@@H]2C(=O)N[C@H](C(C)C)C(=O)N3CCC[C@H]3C(=O)N(C)CC(=O)N(C)[C@@H](C(C)C)C(=O)O[C@@H]2C)c(N)c1=O [DACTINOMYCIN] (I: T[dV]P[Sar][NMeV] / II: T[dV]P[Sar][NMeV]; ester I:1-I:C, II:1-II:C; linker I:N-II:N via Actinocin(1to9))
- MST [1]: 41.5 days
- MST [2]: 22 days
- ILS at 0.05 mg/kg [3]: 42%
- ILS at 0.4 mg/kg [4]: 31%
- ILS at 0.05 mg/kg [5]: 171%
- ILS at 0.3 mg/kg [6]: 48%
- MST [7]: 45 days
- MST [8]: 38.5 days
- Activity [9]: Active
- MST [10]: 14 days
- MIC [11]: 0.09 µg/mL (≈ 0.0717 µM)
- IC50 ([11]; read-out: ID50 (the source's name)): 0.05 µg/mL (≈ 0.0398 µM)
- ILS at 0.4 mg/kg [12]: 110%
- MST [13]: 12.6 days
- MST [14]: 13.6 days
- MIC [15]: 0.05 µg/mL (≈ 0.0398 µM)
- ILS at 0.3 mg/kg [16]: 45%
- MIC [17]: 0.045 µg/mL (≈ 0.0358 µM)
- ILS at 0.4 mg/kg [18]: 38%
- Activity [19]: Active
- MST [20]: 28.5 days
- ILS at 0.3 mg/kg [21]: 262%
- MST [22]: 38 days
- ILS at 0.025 mg/kg [23]: 61%
- Activity [24]: Active
- Activity [25]: Active
